Results on one compound are retold here after ChEMBL document CHEMBL1147917, “Synthesis and crystallographic analysis of benzophenone derivatives--the potential anti-inflammatory agents” (Bioorg Med Chem, 2007).

Structures are written as SMILES. Activity calls are given as the source filed them. The calls are words filed in the database; no cut-off is given here.

Data set [1] relates to Rattus norvegicus. The data set can be described thus: Antiinflammatory activity against carrageenan-induced paw edema in Albino rat assessed as oedema inhibition relative to control at 20 mg/kg, po. The data set is classed as functional. A digest of the protocol:
(§1)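 Rats given test compound orally; 30 min later, 0.2 mL of 1% carrageenan in 0.9% NaCl injected subcutaneously into plantar aponeurosis of the hind paw. Paw volume measured by water plethysmometer before and at 3 h. Mean paw-volume increase compared with a carrageenan-only control group of five rats. % inhibition = (1 − Gt/Gc) × 100. Values are means of three determinations.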

Data set [2] deals with Rattus norvegicus. Description: Antiinflammatory activity against carrageenan-induced paw edema in Albino rat assessed as oedema inhibition relative to control at 80 mg/kg, po. In kind it is functional. In outline:
as §1

In data set [3] the test system is Rattus norvegicus. The data set can be described thus: Antiinflammatory activity against carrageenan-induced paw edema in Albino rat assessed as oedema inhibition relative to control at 40 mg/kg, po. In kind it is functional. A digest of the protocol: as §1
Data set [4] relates to Rattus norvegicus. The data set can be described thus: Toxicity in rat assessed as incidence of hyperaemia at 100 mg/kg, po. In kind it is organism-based. The arrangement: dose 100 mg/kg, route oral. The settings on record: in vivo. In outline: (§2)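 Groups of 10 rats (200–230 g), fasted 24 h, dosed orally; controls untreated. Sacrificed 5 h after dosing. Stomach and small intestine examined under microscope for hyperaemia, epithelial shedding, petechiae, frank haemorrhage, erosion or discrete ulceration with or without perforation. Result expressed as percentage of animals affected.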

Data set [5] deals with Rattus norvegicus. Description: Toxicity in rat assessed as incidence of hyperaemia at 200 mg/kg, po. In kind it is organism-based. The arrangement: dose 200 mg/kg, route oral. The settings on record: in vivo. In outline:
as §2

The test system of data set [6] is Rattus norvegicus. Description: Toxicity in rat assessed as incidence of hyperaemia at 400 mg/kg, po. In kind it is organism-based. Set-up: dose 400 mg/kg, route oral. As to conditions: in vivo. A digest of the protocol: as §2
For data set [7], the system named is Rattus norvegicus. The data set can be described thus: Toxicity in rat assessed as incidence of ulcer at 200 mg/kg, po. In kind it is organism-based. The arrangement: dose 200 mg/kg, route oral. The settings on record: in vivo. In outline:
as §2

In data set [8] the test system is Rattus norvegicus. The data set can be described thus: Toxicity in rat assessed as incidence of ulcer at 100 mg/kg, po. The arrangement: dose 100 mg/kg, route oral. As to conditions: in vivo. The data set is classed as organism-based. In outline:
as §2

Data set [9] relates to Rattus norvegicus. Description: Toxicity in rat assessed as incidence of ulcer at 400 mg/kg, po. The data set is classed as organism-based. The arrangement: dose 400 mg/kg, route oral. As to conditions: in vivo. A digest of the protocol: as §2
For data set [10], the species on record is Oryctolagus cuniculus. Description: Inhibition of rabbit microsomal COX at 10 uM. A digest of the protocol: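 COX source: microsomal pellet from minced, homogenized rabbit distal colon mucosa in 0.1 M Tris, pH 8.0, used immediately. Microsomes preincubated with test agent 10 min at 37 °C in Tris-HCl pH 8.0 with 2 mM glutathione, 5 mM L-tryptophan and 1 µM haematin. Then 20 µM arachidonic acid plus [1-14C] tracer added for 5 min at 37 °C. PGE2 separated by isocratic HPLC; co-eluting radioactivity counted by scintillation. % inhibition calculated versus paired controls.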

The subject of data set [11] is Rattus norvegicus. Description: Antiinflammatory activity against carrageenan-induced paw edema in po dosed Albino rat assessed as oedema inhibition. The data set is classed as functional.
A short description of data set [12]: Toxicity in ip dosed Albino mouse. The data set is classed as organism-based. As to conditions: in vivo, read-out: ALD50. In outline: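 Albino mice, 25–30 g, groups of 10, given test compounds intraperitoneally at different dose levels. Mortality per group recorded 24 h after dosing. Approximate 50% lethal dose (ALD50) calculated from mortality data by the Smith method.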

On to `Cc1ccc(C(=O)c2cc(C)ccc2OC(=O)c2ccc(Cl)cc2)cc1`, for which the inhibition in vivo at 20 mg/kg in [1] is 31.4%. In addition, the inhibition in vivo at 80 mg/kg in data set [2] worked out at 85.5%. In addition, the inhibition in vivo at 40 mg/kg in data set [3] is 46.5%. Besides, the Activity in data set [4] is recorded as 25%; in [5], 50%; in [6], 75%; in [7], 25%; in data set [8] it was 15%; in data set [9], 18%. For the same compound, the outcome in [10] was inactive. Moreover, in data set [11], the ED50 stood at 57.3 mg/kg. Moreover, the LD50 in [12] was > 1000 mg/kg.
